ERa coact inh – ER-alpha (human) coactivator binding inhibition. P03372. TR-FRET ER-alpha LBD / SRC-1 peptide, estradiol-bound. inhibition, % at 25.6 µM. 1.7% of 86,000 active; in the data active = inhibition above about 50%;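 note: 0% = receptor plus peptide control and 100% = peptide only without receptor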
Target sequence (P03372 whole entry, looked up, the tested form may be a part): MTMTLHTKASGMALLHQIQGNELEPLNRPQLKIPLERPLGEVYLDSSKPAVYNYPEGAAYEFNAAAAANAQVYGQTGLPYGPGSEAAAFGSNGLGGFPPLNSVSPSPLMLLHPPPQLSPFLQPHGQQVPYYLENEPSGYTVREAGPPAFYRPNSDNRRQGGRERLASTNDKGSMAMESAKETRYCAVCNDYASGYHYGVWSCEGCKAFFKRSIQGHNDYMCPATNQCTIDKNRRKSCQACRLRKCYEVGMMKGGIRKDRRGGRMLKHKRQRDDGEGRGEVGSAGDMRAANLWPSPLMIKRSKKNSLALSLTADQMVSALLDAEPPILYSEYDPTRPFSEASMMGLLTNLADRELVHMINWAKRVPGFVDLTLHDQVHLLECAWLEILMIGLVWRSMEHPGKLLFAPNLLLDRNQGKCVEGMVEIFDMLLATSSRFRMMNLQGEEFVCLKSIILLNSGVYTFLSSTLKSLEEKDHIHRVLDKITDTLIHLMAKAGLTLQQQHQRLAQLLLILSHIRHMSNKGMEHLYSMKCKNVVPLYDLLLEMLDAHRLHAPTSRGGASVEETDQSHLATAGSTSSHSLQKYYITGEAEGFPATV
HUVEC inhibit – inhibitors of human endothelial cell proliferation; AID 648; 1.1% of 86,000 active; viability, % at 10 µM (by protocol); HUVEC proliferation, CellTiter-Glo luminescence, 72 h; hits give low values;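 active = viability at or below 30%; inactive = viability above 30%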;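 note: 100% = median luminescence of DMSO-only cell control wells on each plate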
H69AR growth 86K – blocks growth of human H69AR lung tumor cells | H69AR lung tumor viability, ATP luminescence, 72 h; hits give low values | 6% of 85,000 active | AID 598 | viability, % at 10 µM;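 active = viability at or below 40%; inactive = viability above 40%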;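 note: multidrug resistant small cell line overexpressing MRP-1 efflux transporter; 100% = mean luminescence of untreated control wells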
Lung fibro prol – blocks proliferation of human lung fibroblasts. viability, % at 10 µM. 1.1% of 85,000 active. AID 719. LL 47 human lung fibroblast viability, ATP luminescence; hits give low values;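 active = viability at or below 50% in the single dose screen; inactive = viability above 50%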;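 note: compound exposure lasted 72 h before the ATP readout; 100% = median luminescence of untreated cell-only wells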
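test system = LL 47 human lung fibroblasts | amount = 1,150 fibroblasts seeded per well | medium = 15% FBS in IMEM | times = overnight cell rest, 72 h compound treatment at 37 °C | measured by = CellTiter-Glo luminescence measuring cellular ATP | read-out = viability percentage against median untreated-cell control | benchmarks = cell-only wells, no compound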
ERb coact inh – blocks coactivator binding to human estrogen receptor beta; inhibition, % at 25.6 µM; TR-FRET ER-beta LBD / SRC1-Cy5 peptide binding; receptor agonist-loaded with 1 µM estradiol; 1.3% of 86,000 active; Q92731;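 active = compounds whose percent inhibition of the receptor-coactivator binding signal exceeds about 50% in the single-dose screen, limit read from the data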;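 note: 0% = receptor plus peptide wells without compound and 100% = peptide-only wells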
ERa SRC1 pot – enhances coactivator binding to human estrogen receptor alpha. P03372. coactivator binding (% of control), % at 25.6 µM. AID 639. 1.3% of 86,000 active. TR-FRET ERalpha-LBD/SRC-Cy5 coactivator binding, 2 h; 100 = basal binding, no effect; in the data active = activity above about 200%;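 note: binding measured in presence of low estradiol as agonist stimulus; 0% = peptide alone without receptor and 100% = receptor with peptide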
Starred values were filed as active, the others as inactive; . = not tested or not shown; [ ] = dose if it differs, or a comment. Shown are actives, neighbours in structure and some others; about 9.2% of the full set was active somewhere.

SMILES | ERa coact inh | HUVEC inhibit | H69AR growth 86K | Lung fibro prol | ERb coact inh | ERa SRC1 pot
CNC(=O)c1cc2c(=O)n3cccc(C)c3nc2n(C(C)C)c1=N | 0.1 | 93.9 | 79.7 | 99.4 | 12.3 | 89.9
Cc1nc2ccc3nc(NC(=O)c4ccc5c(c4)OCCO5)sc3c2s1 | 62.4*[fluorescence artefact?] | 83.0 | 80.9 | 99.8 | 43.7 | 417.8*[fluorescence artefact?]
CCN(c1ccccc1)c1cc(C)nc2nc(C)nn12 | -1.8 | 97.3 | 72.3 | 105.1 | 8.6 | 82.9
O=C(CN(Cc1ccco1)S(=O)(=O)c1cccs1)Nc1ccccc1C(F)(F)F | 7.3 | 100.6 | 95.6 | 98.9 | 4.7 | 86.2
CCCCC(=O)NCCNc1nc2c(c(=O)n(C)c(=O)n2C)n1Cc1ccc(F)cc1 | -3.7 | 102.0 | 71.2 | 98.7 | -7.1 | 97.9
CC(C)N(Cc1nc(-c2ccccc2)no1)C(=O)CN(C)S(=O)(=O)c1ccccc1 | -2.7 | 96.8 | . | 103.0 | -0.1 | 44.4
CC(C)CNC(=O)c1c(N)n(/N=C/c2cccnc2)c2nc3ccccc3nc12 | 18.5 | 66.9 | 45.8 | 100.4 | 9.0 | 110.5
COc1cccc(C2=NC(C)(C)NC(c3ccccc3O)C2)c1 (configuration not stated) | -1.1 | 62.4 | 1.1* | 87.7 | -8.3 | 95.8
COc1ccc(OC)c(NC(=O)C2CCCN(S(=O)(=O)c3cccc4nsnc34)C2)c1 (configuration not stated) | -3.0 | 85.9 | 39.8* | 93.2 | -5.2 | 108.3
CC(C)[C@H](NC(=O)NCCc1ccc(F)cc1)C(=O)O | 4.3 | 103.5 | 92.4 | 96.0 | 2.1 | 93.8
COc1ccc(N=C2NC(=O)S/C2=C\c2ccc(N(C)C)cc2)cc1 | 53.5* | 103.3 | 73.6 | 92.7 | 51.9* | 37.0
CCc1cc2c(=O)n(-c3ccc(C)cc3)cnc2s1 | -14.7 | 102.7 | 89.1 | 97.1 | -2.1 | 96.0
CCOc1ccccc1NC(=O)NC1CC2CCCC(C1)N2Cc1nnnn1CCc1ccccc1 (configuration not stated) | -2.0 | 81.6 | 84.6 | 93.9 | -5.9 | 104.1
Cc1ccccc1NC(=O)CSC1=C(C#N)C(c2ccsc2)CC(=O)N1 (configuration not stated) | 8.7 | 75.7 | 16.7* | 79.9 | -5.0 | 111.8
Cc1cc(C)c(C#N)c(SCC(=O)Nc2nnc(-c3ccccc3)s2)n1 | -14.7 | 70.2 | 103.9 | 100.0 | 6.2 | 207.5*[fluorescence artefact?]
CCCC1(CCC)NC(=O)N(CC(=O)Nc2cccc(OC)c2)C1=O | -15.4 | 100.6 | 101.5 | 99.5 | 0.2 | 109.3
CCOC(=O)c1c(C)oc2c1c(C(c1cccnc1)N1CCN(C)CC1)c(O)c1ccccc12 (configuration not stated) | 77.4*[fluorescence artefact?] | 8.4* | 2.1* | 50.7 | 64.5*[fluorescence artefact?] | 50.7
CCC(Sc1nc(C)cc(C)n1)C(=O)Nc1ccc(Cl)cn1 (configuration not stated) | -4.2 | 104.2 | 89.6 | 98.2 | -5.9 | 113.0
Cc1ccc2nc(N3CCN(C)CC3)c(C#N)cc2c1 | 0.3 | 73.3 | 92.2 | 99.4 | -10.3 | 98.4
CCN(CC)c1ccc(NC(=O)c2cnn(CC)c2)cc1 | 37.9 | 101.5 | 73.8 | 94.5 | 78.2*[fluorescence artefact?] | 38.2
Cc1ccc(-c2cc3nc(-c4ccccc4)cc(N4CCOCC4)n3n2)cc1 | -25.1 | 78.7 | 82.6 | 91.3 | -20.3 | 174.4
O=C1C(Cl)=C(N2CCN(Cc3ccccc3)CC2)C(=O)N1c1ccccc1 | -28.1 | 92.6 | 39.3* | 97.6 | 28.7 | 116.7
COc1ccc(Cn2c(-c3ccco3)nc3oc4cc(OC)ccc4c(=O)c3c2=O)cc1 | 49.5 | 73.1 | 19.9* | 98.1 | 53.8*[fluorescence artefact?] | 570.8*[fluorescence artefact?]
COCc1cc(=O)n2c(-c3ccccc3OC)n[nH]c2n1 | 2.1 | 105.3 | 82.6 | 101.7 | 14.9 | 72.9
O=C(Nc1ccccc1)c1ccc2nc(-c3ccco3)c(-c3ccco3)nc2c1 | 89.7*[fluorescence artefact?] | 67.0 | 49.3 | 100.7 | 88.2*[fluorescence artefact?] | 35.2
SMILES | ERa coact inh | HUVEC inhibit | H69AR growth 86K | Lung fibro prol | ERb coact inh | ERa SRC1 pot
COc1ccc(N2CC(C(=O)O)CC2=O)cc1 (configuration not stated) | -23.2 | 90.1 | 95.7 | 97.7 | 70.6* | 106.8
O=C(Nc1ccc(N2CCOCC2)cc1)c1ccc2nc(-c3ccco3)c(-c3ccco3)nc2c1 | 80.1*[fluorescence artefact?] | 51.6 | 29.3* | 82.6 | 50.5*[fluorescence artefact?] | 42.1
COc1ccc(NC(=O)CN2CCN(S(=O)(=O)c3ccc(Cl)cc3)CC2)cc1 | 11.9 | 75.2 | 85.8 | 91.5 | 0.4 | 98.2
N#CC1=C(N)N(c2ccccc2)C2=C(C(=O)CCC2)C1c1ccsc1 (configuration not stated) | -71.0 | 93.7 | 26.8* | 94.3 | -7.1 | 111.6
CCCCOC(=O)n1c(=O)oc2ccccc21 | 5.8 | 75.8 | 59.1 | 100.8 | 2.3 | 93.6
COc1ccc(-c2nnc(SCC(=O)N3CCCC3)o2)cc1OC | -21.6 | 96.0 | 99.2 | 100.3 | -28.0 | 118.9
COc1ccc(NC(C)=O)cc1NC(=O)CN1CCN(S(=O)(=O)c2ccc(C(C)C)cc2)CC1 | -3.8 | 63.5 | 57.6 | 79.8 | 45.8 | 248.9*[fluorescence artefact?]
Cc1ccccc1Cc1c(C)nc2c(C(=O)NCc3ccco3)cnn2c1C | 16.2 | 91.6 | 39.7* | 106.0 | 9.0 | 108.3
Cc1ccc(CNC(=O)c2ccc(C#CC(C)(C)O)s2)cc1 | 0.7 | 92.7 | 107.2 | 106.6 | -5.4 | 89.8
COc1ccc(Nc2ncnc3c2cnn3-c2ccccc2)cc1OC | -2.8 | 90.3 | 37.3* | 111.5 | -3.0 | 97.0
CCC(C)c1ccc(OCCCCN2CCOCC2)cc1 (configuration not stated) | -7.5 | 79.1 | 82.3 | 92.4 | -0.3 | 112.9
Cc1nn(-c2ccccc2)c2nc(N)c(C#N)c(-c3ccc(F)cc3)c12 | 13.3 | 79.4 | 47.0 | 88.9 | 13.2 | 215.0*[fluorescence artefact?]
CCOc1ccc(C2CC(c3cccc(OC)c3OC)n3nnnc3N2)cc1Cl (configuration not stated) | 1.7 | 98.6 | 92.9 | . | -1.5 | 100.2
Cc1nc(N2CCC(C)CC2)c2oc3ccccc3c2n1 | 4.1 | 82.0 | 33.6* | 97.0 | 4.9 | 97.5
COc1ccccc1-c1c(C)nn2c(N3CCC(C(N)=O)CC3)cc(C)nc12 | -11.4 | 100.7 | 82.7 | 97.6 | -0.7 | 123.4
CCOC(=O)c1c(NC(=O)CSc2nnnn2C)sc(CC)c1C | -1.4 | 68.5 | 79.6 | 85.7 | 0.0 | 99.4
COc1cc(NC(=O)C2CC(=O)NC3=C2C(=O)CCC3)c(OC)cc1Cl (configuration not stated) | -10.7 | 106.1 | 85.6 | 94.2 | -8.7 | 108.4
OC(CNC1CCCCC1)CN1CCN(CC(O)CNC2CCCCC2)CC1 (configuration not stated) | 4.4 | 94.4 | 108.8 | 100.0 | -1.9 | 112.1
O=C1CC(c2ccc(F)cc2)Cc2nc(N3CCN(c4ccccc4)CC3)ncc21 (configuration not stated) | 9.1 | 91.8 | 45.6 | 100.7 | 7.4 | 174.0
CC(c1ccccc1)N1CC(C(=O)N2CCN(c3ccc(F)cc3)CC2)CC1=O (configuration not stated) | -13.5 | 110.5 | 98.6 | 97.1 | -6.8 | 102.1

Source: PubChem (several laboratories)
